Screening results from PubChem BioAssay.
In the library only some 1.1% were active in any assay of this set; here they are far more common.
TbHK1 inh – blocks Trypanosoma brucei hexokinase 1 activity; recombinant TbHK1, G6PDH-coupled NADH A340; inhibition, % at 10 µM; 220,000 tested, 0.11% active; AID 1430;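 active = inhibition of 50% or more in the single-dose primary screen; inactive = inhibition below 50%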
FXIa inh – blocks human coagulation factor XIa protease activity; P03951; purified FXIa, Boc-Glu-Ala-Arg-AMC fluorogenic substrate; inhibition, % at 5 µM; 220,000 tested, 0.14% active; AID 798;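 active = inhibition of at least 40%; inactive = inhibition below 40%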;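 note: fluorescence of freed AMC excited at 355 nm; 0% = enzyme without compound and 100% = no enzyme blank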
FXIIa inh 1536 – inhibitors of human coagulation factor XIIa. P00748. purified FXIIa, Boc-QGR-AMC fluorogenic substrate, 2 h. inhibition, % at 5 µM. 220,000 tested, 0.3% active; in the data active = inhibition above about 40%;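 note: 0% = enzyme with no compound and 100% = blank without enzyme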
thrombin 1536 – blocks human thrombin protease activity; alpha-thrombin, Boc-VPR-AMC fluorogenic substrate cleavage; inhibition, % at 5 µM; AID 1046; 220,000 tested, 0.26% active;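 active = inhibition at or above 40%; inactive = inhibition below 40%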;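 note: 0% = enzyme with no compound and 100% = wells without enzyme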
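System – human alpha-thrombin protein · Reagent – Boc-VPR-AMC substrate, 15 µM final · Compound – 5 µM single dose in 0.2% DMSO · Schedule – reaction at room temperature · Technique – AMC fluorescence at 355 nm excitation and 460 nm emission · Read-out basis – % inhibition relative to enzyme controls and enzyme-free blanks · Control set – no-compound enzyme wells and no-enzyme blanks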
hK5 inh – inhibitors of human kallikrein 5. inhibition, % at 5 µM. recombinant hK5, fluorogenic AMC substrate cleavage. 210,000 tested, 0.59% active. Q9Y337;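 active = inhibition of 40% or more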;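 note: 0% = enzyme controls without compound and 100% = no-enzyme blanks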
Target sequence (Q9Y337 67-293 limits assumed): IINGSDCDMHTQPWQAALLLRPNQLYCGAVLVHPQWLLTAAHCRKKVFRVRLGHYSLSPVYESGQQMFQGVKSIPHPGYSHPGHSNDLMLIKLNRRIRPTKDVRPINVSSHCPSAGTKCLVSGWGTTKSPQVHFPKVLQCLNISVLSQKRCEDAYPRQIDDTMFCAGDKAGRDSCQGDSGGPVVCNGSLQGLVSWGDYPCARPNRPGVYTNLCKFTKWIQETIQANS
An asterisk follows results filed as active; / = no result shown.

SMILES	TbHK1 inh	FXIa inh	FXIIa inh 1536	thrombin 1536	hK5 inh
CN1CCN(C(=O)c2cc3c(C(F)(F)F)nn(C)c3s2)CC1	3	-5	2	4	48*
CCCN1C(=O)/C(=C/c2cc(C)n(C)c2C)SC1=Nc1ccc(OC)cc1	-9	6	8	0	6
C=CCOC(=O)C(C#N)c1nc2ccccc2nc1N1CCN(Cc2ccccc2)CC1 (centres undefined)	-4	3	-8	6	46*
CCOC(=O)CSc1nnc(CNC(=O)c2ccc(S(=O)(=O)N3CCCC3)cc2)n1C	-6	3	4	48*	48*
COc1ccc(CN2C(=O)c3ccccc3C2C(=O)NC2CCCCCC2)c(OC)c1 (centres undefined)	11	31	33	47*	22
O=C(NCc1ccc2c3c(cccc13)C(=O)N2)c1cccs1	-8	57*	42*	8	56*
Cc1cc(C)c(OCC(=O)NCC2CCCO2)c(C)c1 (centres undefined)	3	-2	10	-5	2
CCn1c(=S)[nH]c2nc3c(cc2c1=O)CCCC3	-8	10	14	33	88*
CCC(=O)n1nc(-c2cccnc2)nc1NCc1ccc(OC)cc1	-4	-1	9	100*	1
Cc1nn(C)cc1CN1CCC(CO)(CCOc2ccccc2)CC1	8	23	27	68*	/
COc1ccc(S(=O)(=O)n2nc(OC(=O)c3cccs3)cc2N)cc1	3	38	19	18	78*
COc1ccc(OC)c(NC(=O)C(=O)NNC(=O)COc2ccc(Br)cc2C)c1	9	-4	2	2	2
CCC(CC)c1nnc(NC(=O)CCN2C(=O)c3ccccc3C2=O)s1	-4	4	25	27	53*
O=C(c1ccco1)N1CCN(CC(=O)N2CCCc3c2c(=O)oc2ccc(O)cc32)CC1	-13	-2	16	-1	-17
CC(=O)Nc1nc(SCC(=O)NCc2ccc(F)cc2)[nH]c(=O)c1NC(=O)c1cccs1	0	-3	5	-8	-2
COC(=O)c1scc(C)c1NC(=O)CC1NCCNC1=O (centres undefined)	-10	-1	3	-3	-3
COc1ccc2c(Cl)c(C(=O)NN3CCN(C)CC3)sc2c1	-11	-7	1	-1	-26
COc1ccc(Br)cc1C1NC(=O)NC(C)=C1C(=O)N(C)C (centres undefined)	-2	3	13	2	-3
CCn1cc(C(=O)NCc2ccc(Cl)cc2)c(=O)c2cc(S(=O)(=O)N3CCOCC3)ccc21	-15	6	14	56*	-6
Cc1ccc(OCC(O)CN2CC3(C)CC2CC(C)(C)C3)cc1 (centres undefined)	4	-1	7	-7	-7
Cc1ccc(C(=O)NC(NC(=S)Nc2ccc(S(N)(=O)=O)cc2)C(Cl)(Cl)Cl)cc1 (centres undefined)	1	-4	2	30	44*
COc1ccc(Cl)c(Cn2c(NCc3ccco3)nc3c2c(=O)n(C)c(=O)n3C)c1	5	3	15	-4	-1
Cc1sc2ncnc(OCC(=O)NC(C)C)c2c1C	-1	0	13	5	-4
COCC(C)NC(=S)Nc1ccccc1[N+](=O)[O-] (centres undefined)	-6	-1	3	-3	0
Cn1nc(C(F)(F)F)c2cc(C(=O)NC3CC3)sc21	-4	1	4	1	-12
SMILES	TbHK1 inh	FXIa inh	FXIIa inh 1536	thrombin 1536	hK5 inh
Cc1c(C(=O)N(Cc2ccccc2)C(C)C)cnn1-c1ccccc1	-5	0	8	-3	0
CC1CCOC2(O1)C(=O)Nc1ccccc12 (centres undefined)	1	31	67*	22	41*
CN(C)c1ccc(NC(=O)c2ccc(Cn3cc([N+](=O)[O-])cn3)cc2)cc1	-2	-3	6	97*	-1
CCOC(=O)c1cc2sccc2n1CC(=O)N1c2ccccc2CC1C (centres undefined)	2	13	48*	-10	-9
Cc1nc(N2CCCCC2)c2ccsc2n1	1	-1	-8	-16	4
Cc1cc(C)cc(OCC(=O)NNC(=O)CN2C(=O)c3ccccc3C2=O)c1	3	3	3	85*	54*
CC1CC(C)(C)NC(=S)O1 (centres undefined)	-7	-5	6	-1	4
Cc1ccc(NC(=O)ON=C2CCCC2)cc1	32	9	20	32	44*
Cc1ccc(C(=O)NC2CC3CCCC(C2)N3C(=O)NC2CCCCC2)cc1 (centres undefined)	-3	2	11	3	-6
O=S(=O)(Nc1ccccc1)c1ccc(-c2csnn2)cc1	-3	26	43*	18	26
